This note sets out measurements from ChEMBL document CHEMBL1141179 (J Med Chem, 2005).

In experiment [1] the target is Somatostatin receptor type 1 (Homo sapiens, UniProt P30872). The experiment in a line: Inhibition of 125I-[Leu8,D-Trp22,Tyr25]SRIF-28 binding to human somatostatin receptor type 1. Put shortly: (§1)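 Human sst1 or sst5 receptor stably expressed in CHO-K1 cells. 20 µm cryostat sections of cell membrane pellets were used for receptor autoradiography. IC50 (nM) came from competitive radioligand displacement. Values are mean ± SEM when N ≥ 3; otherwise mean with single values.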
Chain of Somatostatin receptor type 1 (P30872 whole entry): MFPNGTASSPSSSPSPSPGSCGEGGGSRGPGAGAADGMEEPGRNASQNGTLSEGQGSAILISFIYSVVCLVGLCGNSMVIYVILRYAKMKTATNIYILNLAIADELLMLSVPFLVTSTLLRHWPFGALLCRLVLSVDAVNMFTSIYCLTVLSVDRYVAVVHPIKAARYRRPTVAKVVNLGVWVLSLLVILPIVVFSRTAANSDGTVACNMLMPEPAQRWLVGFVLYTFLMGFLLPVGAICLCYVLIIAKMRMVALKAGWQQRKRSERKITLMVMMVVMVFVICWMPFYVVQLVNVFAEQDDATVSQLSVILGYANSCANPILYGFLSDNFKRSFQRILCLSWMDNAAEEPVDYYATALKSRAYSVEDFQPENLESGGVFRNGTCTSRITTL

The target of experiment [2] is Somatostatin receptor type 3 (Homo sapiens, UniProt P32745). The experiment in a line: Inhibition of 125I-[Leu8,D-Trp22,Tyr25]SRIF-28 binding to human somatostatin receptor type 3. Put shortly:
(§2)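 Human sst2 or sst3 receptor stably expressed in CCL39 cells. 20 µm cryostat sections of cell membrane pellets were used for autoradiographic binding. IC50 (nM) came from competitive displacement. Values are mean ± SEM when N ≥ 3; otherwise mean with single values.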

Experiment [3] deals with Somatostatin receptor type 2 (Homo sapiens, UniProt P30874). Nature of the experiment: Inhibition of 125I-[Leu8,D-Trp22,Tyr25]SRIF-28 binding to human somatostatin receptor type 2. An outline of the steps:
as §2

For experiment [4], the target named is Somatostatin receptor type 4 (Homo sapiens, UniProt P31391). Nature of the experiment: Inhibition of 125I-[Leu8,D-Trp22,Tyr25]SRIF-28 binding to human somatostatin receptor type 4.
Chain of Somatostatin receptor type 4 (P31391 whole entry): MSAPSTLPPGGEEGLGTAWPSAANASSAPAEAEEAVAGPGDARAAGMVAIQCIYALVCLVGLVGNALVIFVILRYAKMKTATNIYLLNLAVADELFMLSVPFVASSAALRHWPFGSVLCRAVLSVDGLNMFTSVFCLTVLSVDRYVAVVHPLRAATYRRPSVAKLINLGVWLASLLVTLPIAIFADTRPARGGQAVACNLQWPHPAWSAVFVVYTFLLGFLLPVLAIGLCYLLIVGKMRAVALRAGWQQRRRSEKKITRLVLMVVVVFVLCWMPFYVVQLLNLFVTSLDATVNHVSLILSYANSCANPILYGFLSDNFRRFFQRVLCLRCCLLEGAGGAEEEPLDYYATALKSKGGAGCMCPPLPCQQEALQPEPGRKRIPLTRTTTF
Experiment [5] has as its target Somatostatin receptor type 5 (Homo sapiens, UniProt P35346). Nature of the experiment: Inhibition of 125I-[Leu8,D-Trp22,Tyr25]SRIF-28 binding to human somatostatin receptor type 5. An outline of the steps: as §1

Chain of Somatostatin receptor type 3 (P32745 whole entry): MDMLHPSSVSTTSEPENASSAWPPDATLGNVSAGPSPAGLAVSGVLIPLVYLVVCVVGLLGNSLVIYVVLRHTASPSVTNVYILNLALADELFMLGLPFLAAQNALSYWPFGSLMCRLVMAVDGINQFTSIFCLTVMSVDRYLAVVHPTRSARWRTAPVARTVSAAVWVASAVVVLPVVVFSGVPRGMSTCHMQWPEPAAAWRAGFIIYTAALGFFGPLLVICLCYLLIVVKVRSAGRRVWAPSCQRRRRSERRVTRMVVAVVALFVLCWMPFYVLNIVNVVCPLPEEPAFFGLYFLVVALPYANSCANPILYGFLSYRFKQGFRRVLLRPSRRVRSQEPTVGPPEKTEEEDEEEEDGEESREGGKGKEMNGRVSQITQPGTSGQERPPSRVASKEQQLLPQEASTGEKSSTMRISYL
Chain of Somatostatin receptor type 2 (P30874 whole entry): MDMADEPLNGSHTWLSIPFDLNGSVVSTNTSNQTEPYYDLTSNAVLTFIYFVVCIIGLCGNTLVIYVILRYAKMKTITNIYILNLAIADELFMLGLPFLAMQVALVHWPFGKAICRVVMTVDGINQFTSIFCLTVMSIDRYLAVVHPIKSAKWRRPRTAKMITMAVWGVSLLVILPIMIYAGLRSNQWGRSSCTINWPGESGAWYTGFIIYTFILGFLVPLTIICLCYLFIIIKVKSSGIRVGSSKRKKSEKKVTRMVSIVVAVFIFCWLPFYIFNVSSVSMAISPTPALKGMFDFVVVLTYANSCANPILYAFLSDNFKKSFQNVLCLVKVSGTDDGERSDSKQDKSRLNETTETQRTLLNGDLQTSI
Chain of Somatostatin receptor type 5 (P35346 whole entry): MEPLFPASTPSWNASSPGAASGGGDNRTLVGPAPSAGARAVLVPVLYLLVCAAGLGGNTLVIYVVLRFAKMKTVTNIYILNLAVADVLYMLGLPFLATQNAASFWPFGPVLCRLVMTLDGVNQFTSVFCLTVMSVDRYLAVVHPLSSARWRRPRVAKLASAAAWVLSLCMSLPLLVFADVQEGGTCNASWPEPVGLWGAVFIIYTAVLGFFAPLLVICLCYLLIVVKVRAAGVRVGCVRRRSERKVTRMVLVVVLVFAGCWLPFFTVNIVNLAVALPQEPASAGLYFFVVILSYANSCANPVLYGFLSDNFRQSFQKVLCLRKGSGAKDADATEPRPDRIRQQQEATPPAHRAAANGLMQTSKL

As a reminder, the IC50 is the midpoint of a concentration-inhibition curve. As to `CC(C)NCc1ccc(C[C@@H]2NC(=O)[C@@H](Cc3c[nH]c4ccccc34)NC(=O)[C@@H]3CCC(=O)NCCCC[C@H](NC(=O)[C@H](Cc4ccccc4)NC(=O)[C@H]([C@@H](C)O)NC2=O)C(=O)N[C@@H](CO)C(=O)N[C@H](C(N)=O)CSSC[C@H](NC(=O)[C@@H](N)Cc2ccc(O)cc2)C(=O)N[C@@H](CCCCN)C(=O)N[C@@H](Cc2ccccc2)C(=O)N3)cc1`, the IC50 is 0.181 µM in experiment [1]; greater than 1 µM in experiment [2]; greater than 1 µM in experiment [3]; greater than 1 µM in experiment [4]; greater than 1 µM in experiment [5].
For `CC(C)NCc1ccc(C[C@H]2C(=O)N[C@@H]([C@@H](C)O)C(=O)N[C@@H](Cc3ccc(O)c(I)c3)C(=O)N[C@H]3CCCCCCNC(=O)CC[C@H](NC(=O)[C@H](Cc4ccccc4)NC(=O)[C@H](CCCCN)NC(=O)[C@@H](N)CSSC[C@@H](C(=O)O)NC(=O)[C@H](CO)NC3=O)C(=O)N[C@H](Cc3c[nH]c4ccccc34)C(=O)N2C)cc1`, the IC50 in experiment [1] was 0.046 µM; in experiment [2], greater than 1 µM; in experiment [3] it was greater than 1 µM; in experiment [4], 0.611 µM; in experiment [5], greater than 1 µM.
In the case of `C[C@@H](O)[C@@H]1NC(=O)[C@H](CCCCN)NC(=O)[C@@H](Cc2c[nH]c3ccccc23)NC(=O)[C@H](Cc2ccccc2)NC(=O)[C@H](Cc2ccccc2)NC(=O)[C@H](CC(N)=O)NC(=O)[C@@H](N)CSSC[C@@H](C(=O)O)NC(=O)[C@H](Cc2ccccc2)NC1=O`, the IC50 in experiment [1] amounted to 0.059 µM; in experiment [2], 0.189 µM; in experiment [3] it was 0.095 µM; in experiment [4], 0.0012 µM; in experiment [5], 0.031 µM.
In the same order, the values of `CC(C)NCc1ccc(C[C@@H]2NC(=O)[C@@H](Cc3c[nH]c4ccccc34)NC(=O)[C@@H]3CCC(=O)NCCC(=O)NCCC[C@H](NC(=O)[C@H](Cc4ccccc4)NC(=O)[C@H]([C@@H](C)O)NC2=O)C(=O)N[C@@H](CO)C(=O)N[C@H](C(=O)O)CSSC[C@H](NC(=O)[C@@H](N)Cc2ccc(O)cc2)C(=O)N[C@@H](CCCCN)C(=O)N[C@@H](Cc2ccccc2)C(=O)N3)cc1` are 0.064 µM, greater than 1 µM, greater than 1 µM, greater than 1 µM and greater than 1 µM.
In the same order, the values of `CC(C)NCc1ccc(C[C@@H]2NC(=O)[C@@H](Cc3c[nH]c4ccccc34)NC(=O)[C@@H]3CCC(=O)NCCCC(=O)NCCCC[C@H](NC(=O)[C@H](Cc4ccccc4)NC(=O)[C@H]([C@@H](C)O)NC2=O)C(=O)N[C@@H](CO)C(=O)N[C@H](C(=O)O)CSSC[C@H](NC(=O)[C@@H](N)Cc2ccc(O)cc2)C(=O)N[C@@H](CCCCN)C(=O)N[C@@H](Cc2ccccc2)C(=O)N3)cc1` are 0.274 µM, greater than 1 µM, greater than 1 µM, greater than 1 µM and greater than 1 µM.
In the same order, the values of `C[C@@H](O)[C@@H]1NC(=O)[C@H](Cc2ccccc2)NC(=O)[C@H]([C@@H](C)O)NC(=O)[C@H](CCCCN)NC(=O)[C@@H](Cc2c[nH]c3ccccc23)NC(=O)[C@H](Cc2ccccc2)NC(=O)[C@H](Cc2ccccc2)NC(=O)[C@@H](N)CSSC[C@@H](C(=O)O)NC1=O` are 0.197 µM, 0.052 µM, 0.0019 µM, 0.001 µM and 0.043 µM.
On to `CC(C)NCc1ccc(C[C@H]2C(=O)N[C@@H]([C@@H](C)O)C(=O)N[C@@H](Cc3ccc(O)c(I)c3)C(=O)N[C@H]3CCCCNC(=O)CC[C@H](NC(=O)[C@H](Cc4ccccc4)NC(=O)[C@H](CCCCN)NC(=O)[C@@H](N)CSSC[C@@H](C(=O)O)NC(=O)[C@H](CO)NC3=O)C(=O)N[C@H](Cc3c[nH]c4ccccc34)C(=O)N2C)cc1`, for which the IC50 is 0.014 µM in experiment [1]; 0.254 µM in experiment [2]; greater than 1 µM in experiment [3]; greater than 1 µM in experiment [4]; greater than 1 µM in experiment [5].
For `CC(C)NCc1ccc(C[C@@H]2NC(=O)[C@@H](Cc3c[nH]c4ccccc34)NC(=O)[C@@H]3CCC(=O)NCCCC[C@H](NC(=O)[C@H](Cc4ccc(O)cc4)NC(=O)[C@H]([C@@H](C)O)NC2=O)C(=O)N[C@@H](CO)C(=O)N[C@H](C(N)=O)CSSC[C@H](N)C(=O)N[C@@H](CCCCN)C(=O)N[C@@H](Cc2ccccc2)C(=O)N3)cc1`, the IC50 is 0.018 µM in experiment [1]; greater than 1 µM in experiment [2]; greater than 1 µM in experiment [3]; greater than 1 µM in experiment [4]; greater than 1 µM in experiment [5].
For `C[C@@H](O)[C@@H]1NC(=O)[C@H](Cc2ccccc2)NC(=O)[C@H]([C@@H](C)O)NC(=O)[C@H](CCCCN)NC(=O)[C@@H](Cc2c[nH]c3ccccc23)NC(=O)[C@H](Cc2ccccc2)NC(=O)[C@H](Cc2ccccc2)NC(=O)[C@H](CC(N)=O)NC(=O)[C@@H](N)CSSC[C@@H](C(=O)O)NC1=O`, the IC50 amounted to 0.112 µM in experiment [1]; 0.011 µM in experiment [2]; 0.005 µM in experiment [3]; 0.0014 µM in experiment [4]; 0.0095 µM in experiment [5].
Taken in the same sequence, the figures for `CC(C)NCc1ccc(C[C@@H]2NC(=O)[C@@H](Cc3c[nH]c4ccccc34)NC(=O)[C@@H]3CCC(=O)NCCC(=O)NCC[C@H](NC(=O)[C@H](Cc4ccccc4)NC(=O)[C@H]([C@@H](C)O)NC2=O)C(=O)N[C@@H](CO)C(=O)N[C@H](C(=O)O)CSSC[C@H](NC(=O)[C@@H](N)Cc2ccc(O)cc2)C(=O)N[C@@H](CCCCN)C(=O)N[C@@H](Cc2ccccc2)C(=O)N3)cc1` were 0.074 µM, greater than 1 µM, greater than 1 µM, greater than 1 µM and greater than 1 µM.
In the same order, the values of `CC(C)NCc1ccc(C[C@H]2C(=O)N[C@@H]([C@@H](C)O)C(=O)N[C@@H](Cc3ccc(O)c(I)c3)C(=O)N[C@@H]3CCCCCCNC(=O)CC[C@H](NC(=O)[C@H](Cc4ccccc4)NC(=O)[C@H](CCCCN)NC(=O)[C@@H](N)CSSC[C@@H](C(=O)O)NC(=O)[C@H](CO)NC3=O)C(=O)N[C@H](Cc3c[nH]c4ccccc34)C(=O)N2C)cc1` are 0.62 µM, greater than 1 µM, greater than 1 µM, 0.215 µM and greater than 1 µM.
In the same order, the values of `CC(C)NCc1ccc(C[C@@H]2NC(=O)[C@@H](Cc3c[nH]c4ccccc34)NC(=O)[C@@H](NC(=O)[C@@H](N)Cc3ccccc3)CCC(=O)NCCCC[C@@H](C(=O)N[C@@H](CO)C(=O)O)NC(=O)[C@H](Cc3ccccc3)NC(=O)[C@H]([C@@H](C)O)NC2=O)cc1` are greater than 1 µM, greater than 1 µM, greater than 1 µM, greater than 1 µM and greater than 1 µM.
Take `CC(C)NCc1ccc(C[C@@H]2NC(=O)[C@@H](Cc3c[nH]c4ccccc34)NC(=O)[C@@H]3CCC(=O)NCCCC(=O)NCCC[C@H](NC(=O)[C@H](Cc4ccccc4)NC(=O)[C@H]([C@@H](C)O)NC2=O)C(=O)N[C@@H](CO)C(=O)N[C@H](C(=O)O)CSSC[C@H](NC(=O)[C@@H](N)Cc2ccc(O)cc2)C(=O)N[C@@H](CCCCN)C(=O)N[C@@H](Cc2ccccc2)C(=O)N3)cc1`: the half-inhibitory concentration (IC50) was 0.167 µM in experiment [1]; greater than 1 µM in experiment [2]; greater than 1 µM in experiment [3]; greater than 1 µM in experiment [4]; greater than 1 µM in experiment [5].
In the case of `C[C@@H](O)[C@@H]1NC(=O)[C@H](Cc2ccccc2)NC(=O)[C@H]([C@@H](C)O)NC(=O)[C@H](CCCCN)NC(=O)[C@@H](Cc2c[nH]c3ccccc23)NC(=O)[C@H](Cc2ccccc2)NC(=O)[C@H](Cc2ccccc2)NC(=O)[C@@H](N)CSSC[C@@H](C(=O)O)NC(=O)[C@H](CO)NC1=O`, the concentration for half-maximal inhibition (IC50) was 0.079 µM in experiment [1]; 0.222 µM in experiment [2]; 0.028 µM in experiment [3]; 0.0033 µM in experiment [4]; 0.0086 µM in experiment [5].
On to `CC(C)NCc1ccc(C[C@@H]2NC(=O)[C@@H](Cc3c[nH]c4ccccc34)NC(=O)[C@@H]3CCC(=O)NCCCC[C@H](NC(=O)[C@H](Cc4ccccc4)NC(=O)[C@H]([C@@H](C)O)NC2=O)C(=O)N[C@@H](CO)C(=O)N[C@H](C(=O)O)CSSC[C@H](NC(=O)[C@@H](N)Cc2ccc(O)c(I)c2)C(=O)N[C@@H](CCCCN)C(=O)N[C@@H](Cc2ccccc2)C(=O)N3)cc1`, for which the IC50 in experiment [1] is 0.089 µM; in experiment [2], greater than 1 µM; in experiment [3] it was greater than 1 µM; in experiment [4], greater than 1 µM; in experiment [5], greater than 1 µM.
Take `CC(C)NCc1ccc(C[C@@H]2NC(=O)[C@@H](Cc3c[nH]c4ccccc34)NC(=O)[C@@H]3CCC(=O)NCCCC(=O)NCC[C@H](NC(=O)[C@H](Cc4ccccc4)NC(=O)[C@H]([C@@H](C)O)NC2=O)C(=O)N[C@@H](CO)C(=O)N[C@H](C(=O)O)CSSC[C@H](NC(=O)[C@@H](N)Cc2ccc(O)cc2)C(=O)N[C@@H](CCCCN)C(=O)N[C@@H](Cc2ccccc2)C(=O)N3)cc1`: the half-maximal inhibitory concentration (IC50) in experiment [1] is 0.061 µM; in experiment [2] it was greater than 1 µM; in experiment [3] it was greater than 1 µM; in experiment [4], greater than 1 µM; in experiment [5], greater than 1 µM.
`CC(C)NCc1ccc(C[C@@H]2NC(=O)C(Cc3c[nH]c4ccccc34)NC(=O)[C@H](Cc3ccccc3)NC(=O)[C@@H](Cc3ccccc3)NC(=O)[C@H](NC(=O)[C@@H](N)Cc3ccc(O)cc3)CSSC[C@@H](C(=O)O)NC(=O)[C@@H]([C@@H](C)O)NC(=O)[C@H](Cc3ccccc3)NC(=O)[C@@H]([C@@H](C)O)NC2=O)cc1` (stereo in doubt): the IC50 in experiment [1] was 0.72 µM; in experiment [2] it was 0.445 µM; in experiment [3], greater than 1 µM; in experiment [4] it was greater than 1 µM.
